One test has as its system HepG2. The test can be described thus: Cytotoxicity against human HepG2 cells. Format: functional, cell-based.
A short description of test [1]: Cytotoxicity against human Hep3B cells. The class given is functional, cell-based, Hep 3B2.
The test system of a further test is MCF7. Put plainly: Cytotoxicity against human MCF7 cells. The class given is functional, cell-based.
The next test deals with MDA-MB-231. The test can be described thus: Cytotoxicity against human MDA-MB-231 cells. The class given is functional, cell-based.
In test [2] the test system is NUGC-3. Put plainly: Cytotoxicity against human NUGC3 cells at 20 ug/mL. The class given is functional. The essentials: (§1)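 Samples were tested on the cells at two fixed concentrations, 20 and 4 µg/mL. The value is reported as percent inhibition at each concentration.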
Test [3] has as its system NUGC-3. Put plainly: Cytotoxicity against human NUGC3 cells at 4 ug/mL. Format: functional. Put shortly: as §1
Test [4] can be described thus: Cytotoxicity against human HONE1 cells at 20 ug/mL. Format: functional. Put shortly: as §1
Test [5] is described as follows: Cytotoxicity against human HONE1 cells at 4 ug/mL. Format: functional. Put shortly:
as §1

Another test concerns P388. The test can be described thus: Antitumor activity against mouse P388 cells xenografted in mouse. The class given is functional.

Structures are written as SMILES. Values after ≈ are worked out from the molar mass of the structure shown. A value given as a limit tells only on which side of the number the result lay.

As usually defined, the IC50 is the concentration that gives 50% inhibition. A lower IC50 goes with inhibition by little substance. The term inhibition denotes the relative decrease from the control value, in per cent. A low value points to a response near the control. By T/C is commonly meant the ratio of treated to control. In the case of `COc1ccc2c(c1O)[C@]13CCN[C@@H](C2)C1C(OC)[C@@H](O)[C@@H](O)C3` (some centres not stated), the IC50 in the test on HepG2 amounted to 2 µg/mL (≈ 5.96 µM); in [1], 2 µg/mL (≈ 5.96 µM); in the test with MCF7 it was 2 µg/mL (≈ 5.96 µM); in the test with MDA-MB-231 it was 1.2 µg/mL (≈ 3.58 µM). Besides, the inhibition at 20 µg/mL amounted to 96% in the test on NUGC-3 [2] and 84% in test [4]. Further, the inhibition at 4 µg/mL (in the test with NUGC-3 [3]; in test [5]) was 82% in each case. In the test with P388, this compound registered a T/C of 166%.
On to `COc1cc2c(c(OC)c1OC)CCN1C(=O)c3c(ccc(OC)c3OC)C[C@@H]21`, for which the 50% inhibitory concentration (IC50) in the test on HepG2 was 23.5 µg/mL (≈ 58.8 µM); in test [1], more than 30 µg/mL; in the test on MCF7, more than 30 µg/mL; in the test on MDA-MB-231, more than 30 µg/mL.
With `COc1ccc2cc1Oc1ccc(cc1)C[C@H]1c3cc(O)c(c(OC)c3CC[N+]1(C)C)Oc1cc3c(cc1OC)CC[N+](C)=C3C2.[Cl-].[Cl-]`, the IC50 (with HepG2; in test [1]; in the test on MCF7; with MDA-MB-231) was more than 30 µg/mL throughout.
For the compound `COc1cc2c3c4c1Oc1cc5c(cc1O4)C(=NCC5)Cc1ccc(O)c(c1)Oc1ccc(cc1)C[C@@H]3N(C)CC2` [DEHYDROAPATELINE], the IC50 in the test with HepG2 was 3.61 µg/mL (≈ 6.6 µM); in [1] it was 4.82 µg/mL (≈ 8.82 µM); in the test on MCF7, 16.3 µg/mL (≈ 29.8 µM); in the test on MDA-MB-231, 4.71 µg/mL (≈ 8.62 µM). Besides, the inhibition at 20 µg/mL (with NUGC-3 [2]; in test [4]) was 98% in each case. Also, the inhibition at 4 µg/mL (in the test with NUGC-3 [3]; in test [5]) was 0% in each case.
On to `COc1ccc2cc1Oc1ccc(cc1)C[C@H]1c3c(cc(OC)c4c3Oc3cc5c(cc3O4)CCN(C)[C@H]5C2)CCN1C` [ISOTRILOBINE], for which the IC50 with HepG2 worked out at 0.6 µg/mL (≈ 1.04 µM); in test [1] it was 0.75 µg/mL (≈ 1.3 µM); in the test on MCF7, 3.9 µg/mL (≈ 6.76 µM); with MDA-MB-231 it was 1.6 µg/mL (≈ 2.77 µM). Moreover, the inhibition at 20 µg/mL (in the test with NUGC-3 [2]; in test [4]) was 100% each time. Also, the inhibition at 4 µg/mL was determined as 0% with NUGC-3 [3] and 79% in test [5].
On to `CC(=O)O[C@H]1C(=O)[C@@]2(C)[C@H]([C@H](OC(=O)c3ccccc3)[C@]3(O)C[C@H](OC(=O)[C@H](O)[C@@H](NC(=O)c4ccccc4)c4ccccc4)C(C)=C1C3(C)C)[C@]1(OC(C)=O)CO[C@@H]1C[C@@H]2O` [PACLITAXEL], for which the IC50 with HepG2 amounted to 0.18 µg/mL (≈ 0.211 µM); in test [1], 0.08 µg/mL (≈ 0.0937 µM); with MCF7 it was 0.14 µg/mL (≈ 0.164 µM); with MDA-MB-231, 0.12 µg/mL (≈ 0.141 µM).
